The text below walks through data of ChEMBL document CHEMBL4368894, “Fluorine substituted methoxyphenylalkyl amides as potent melatonin receptor agonists” (Medchemcomm, 2019).

Calls of active or inactive are those of the source. The rule behind the calls is not given here.

The target in test [1] is T1, Melatonin receptor type 1C (Xenopus laevis, UniProt P49219).
T1 sequence (P49219 whole entry): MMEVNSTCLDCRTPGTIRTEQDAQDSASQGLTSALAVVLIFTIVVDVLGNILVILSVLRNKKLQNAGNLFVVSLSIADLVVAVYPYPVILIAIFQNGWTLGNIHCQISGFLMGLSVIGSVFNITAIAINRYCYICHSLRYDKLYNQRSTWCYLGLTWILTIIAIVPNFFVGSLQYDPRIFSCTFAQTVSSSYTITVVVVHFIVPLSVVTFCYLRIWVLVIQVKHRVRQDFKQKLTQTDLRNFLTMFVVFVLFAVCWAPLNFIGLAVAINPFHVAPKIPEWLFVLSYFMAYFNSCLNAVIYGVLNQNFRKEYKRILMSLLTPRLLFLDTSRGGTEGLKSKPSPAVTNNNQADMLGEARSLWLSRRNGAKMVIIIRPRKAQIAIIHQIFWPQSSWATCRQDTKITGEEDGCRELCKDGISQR
Description: Agonist activity at Melatonin receptor type 1C in Xenopus laevis melanophores assessed as induction of pigment aggregation response by microtiter plate reader based absorbance detection assay. An outline of the steps:
(§1)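 Cultured melanophores (about 6-8 x 10³ per well) switched to 0.7 x L-15 medium with 1 mg·mL⁻¹ bovine albumin 1 h before concentration-response runs, in which pigment stays dispersed. Aggregation read as absorbance at 630 nm before and after drug, expressed as fractional change 1-(A_f/A_i). Drugs diluted fresh from 10⁻² M methanol or DMSO stocks; final solvent at most 1% v/v.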

Test [2] deals with T2, Melatonin receptor type 1C (Xenopus laevis) (UniProt P49219).
T2 sequence (whole entry): T1 sequence (P49219 whole entry)
As to the kind of experiment: Agonist activity at Melatonin receptor type 1C in Xenopus laevis melanophores assessed as induction of pigment aggregation response by microtiter plate reader based absorbance detection assay relative to melatonin. An outline of the steps:
as §1

In test [3] the target is T2, Melatonin receptor type 1C (Xenopus laevis). Description: Antagonist activity at Melatonin receptor type 1C in Xenopus laevis melanophores assessed as inhibition of melatonin-induced pigment aggregation response up to 10^-4M pre-incubated 60 mins before melatonin addition by microtiter plate reader based absorbance detection assay.
Test [4] has the same target. As to the kind of experiment: Antagonist activity at Melatonin receptor type 1C in Xenopus laevis melanophores assessed as inhibition of melatonin-induced pigment aggregation response pre-incubated 60 mins before melatonin addition by microtiter plate reader based absorbance detection assay. The arrangement: concentration or dose not given beside the values. An outline of the steps: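 Melanophores pre-equilibrated 1 h in 0.7 x L-15 medium containing 1 mg·mL⁻¹ bovine albumin. Antagonist (10⁻⁵ M) added 60 min ahead of melatonin, and melatonin concentration-response curves run with and without it. Pigment aggregation read as 630 nm absorbance change, 1-(A_f/A_i). pK_B taken as log(concentration ratio – 1) – log[antagonist]. Solvent at most 1% v/v.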

`COc1ccc(F)c(CNC(C)=O)c1`: the EC50 in test [1] is 1950 nM. In addition, the Efficacy in test [2] is 100%. Also, the inhibition result in test [3] was “inactive”.
In the same order, the values of `CCC(=O)NCCCc1ccc(F)c(OC)c1` are 1.1 nM, 89% and “inactive”.
For `CCC(=O)NCc1ccc(OC)c(F)c1`, the EC50 in test [1] is 1050 nM. For the same compound, in test [2], the Efficacy came out at 51%. Further, in test [4], the inhibition stood at 24%.
In the same order, the values of `CCC(=O)NCc1cc(OC)ccc1F` are 2400 nM, 69% and 23%.
With `COc1cc(CCCNC(C)=O)ccc1F`, the EC50 in test [1] was 3.89 nM. For the same compound, in test [2], the Efficacy stood at 92%. Besides, in test [3], the inhibition entry is “inactive”.
As to `CCCC(=O)NCCCc1ccc(OC)c(F)c1`, the half-maximal effective concentration (EC50) in test [1] is 417 nM. Besides, in test [2], the Efficacy worked out at 73%. Moreover, the inhibition in test [4] came out at 19%.
Consider `CCCC(=O)NCc1ccc(OC)c(F)c1`, for which, in test [1], the EC50 is 661 nM. For the same compound, the Efficacy in test [2] turned out to be 57%. The inhibition in test [4] is 37%.
Turning to `COc1ccc(CCCNC(C)=O)cc1F`, the EC50 in test [1] is 1820 nM. In test [2], the Efficacy amounted to 79%. Also, the inhibition entry in test [3] was “inactive”.
Consider `COc1ccc(F)c(CCNC(C)=O)c1`, for which the EC50 in test [1] is 2450 nM. Moreover, in test [2], the Efficacy stood at 100%. The inhibition result in test [3] is “inactive”.
Regarding `CCCC(=O)NCc1cc(OC)ccc1F`, the EC50 in test [1] was 1350 nM. Moreover, the Efficacy in test [2] worked out at 43%. Also, the inhibition in test [4] turned out to be 44%.
Consider `CCC(=O)NCC(C)(C)c1cc(OC)ccc1F`, for which, in test [1], the EC50 is 269 nM. Further, in test [2], the Efficacy amounted to 100%. Further, the inhibition result in test [3] is “inactive”.
Taken in the same sequence, the figures for `CCCC(=O)NC(C)Cc1ccc(F)c(OC)c1` (stereo not drawn) were 105 nM, 89% and “inactive”.
On to `COc1ccc2[nH]cc(CCNC(C)=O)c2c1` [MELATONIN], for which the EC50 in test [1] was 0.123 nM.
As to `CCC(=O)NCCc1cc(OC)ccc1F`, the EC50 in test [1] is 794 nM. Besides, the Efficacy in test [2] turned out to be 100%. The inhibition result in test [3] was “inactive”.
Taken in the same sequence, the figures for `COc1ccc(C(C)(C)CNC(C)=O)cc1F` were 81.3 nM, 100% and “inactive”.
In the same order, the values of `COc1ccc(CNC(C)=O)cc1F` are 1510 nM, 77% and “inactive”.
Taken in the same sequence, the figures for `COc1cc(CNC(C)=O)ccc1F` were 2090 nM, 83% and “inactive”.
With `CCCC(=O)NCCCc1cc(OC)ccc1F`, the EC50 in test [1] is 9.55 nM. In addition, in test [2], the Efficacy turned out to be 100%. The inhibition result in test [3] is “inactive”.
Taken in the same sequence, the figures for `CCC(=O)NCC(C)(C)c1ccc(F)c(OC)c1` were 0.537 nM, 100% and “inactive”.
Taken in the same sequence, the figures for `CCCC(=O)NCc1ccc(F)c(OC)c1` were 2510 nM, 75% and “inactive”.
As for `CCC(=O)NCCCc1ccc(OC)c(F)c1`, the EC50 in test [1] was 871 nM. In test [2], the Efficacy came out at 78%. For the same compound, the inhibition in test [4] was found to be 8%.
In the case of `CCC(=O)NCc1ccc(F)c(OC)c1`, the EC50 in test [1] was 2880 nM. For the same compound, the Efficacy in test [2] turned out to be 86%. For the same compound, in test [3], the inhibition entry is “inactive”.
With `COc1cc(CCNC(C)=O)ccc1F`, the EC50 in test [1] was 275 nM. For the same compound, the Efficacy in test [2] is 100%. Besides, the inhibition result in test [3] was “inactive”.
Taken in the same sequence, the figures for `CCCC(=O)NCCc1ccc(F)c(OC)c1` were 66.1 nM, 100% and “inactive”.
As for `CCCC(=O)NCC(C)(C)c1cc(OC)ccc1F`, the EC50 in test [1] was 97.7 nM. Further, the Efficacy in test [2] was determined as 100%. Further, in test [3], the inhibition entry is “inactive”.
Turning to `CCC(=O)NCCc1ccc(F)c(OC)c1`, the concentration giving a half-maximal response (EC50) in test [1] was 85.1 nM. In addition, the Efficacy in test [2] turned out to be 100%. In test [3], the inhibition result is “inactive”.
As for `CCC(=O)NCCc1ccc(OC)c(F)c1`, in test [1], the EC50 was 1350 nM. Besides, the Efficacy in test [2] was determined as 80%. Besides, the inhibition entry in test [3] was “inactive”.
Taken in the same sequence, the figures for `CCCC(=O)NCCCc1ccc(F)c(OC)c1` were 0.891 nM, 89% and “inactive”.
With `CCC(=O)NCC(C)(C)c1ccc(OC)c(F)c1`, the EC50 in test [1] was 93.3 nM. In test [2], the Efficacy amounted to 100%. For the same compound, the inhibition entry in test [3] is “inactive”.
In the same order, the values of `CCCC(=O)NCCc1cc(OC)ccc1F` are 251 nM, 100% and “inactive”.
`CC(=O)NCCc1c(Cc2ccccc2)[nH]c2ccccc12`: the inhibition in test [4] was found to be 100%.
`COc1ccc(F)c(C(C)(C)CNC(C)=O)c1`: the 50% effective concentration (EC50) in test [1] is 182 nM. The Efficacy in test [2] came out at 100%. Besides, the inhibition entry in test [3] is “inactive”.
In the same order, the values of `CCC(=O)NCCCc1cc(OC)ccc1F` are 3.72 nM, 100% and “inactive”.
In the same order, the values of `COc1ccc(CCNC(C)=O)cc1F` are 2400 nM, 80% and “inactive”.
Taken in the same sequence, the figures for `CCCC(=O)NCC(C)(C)c1ccc(F)c(OC)c1` were 0.0229 nM, 100% and “inactive”.
Consider `COc1ccc(F)c(CCCNC(C)=O)c1`, for which the EC50 in test [1] is 20.4 nM. Further, the Efficacy in test [2] amounted to 100%. For the same compound, in test [3], the inhibition result is “inactive”.
Taken in the same sequence, the figures for `CCCC(=O)NCC(C)(C)c1ccc(OC)c(F)c1` were 79.4 nM, 100% and “inactive”.
In the same order, the values of `COc1cc(C(C)(C)CNC(C)=O)ccc1F` are 1.82 nM, 100% and “inactive”.
As for `CCCC(=O)NCCc1ccc(OC)c(F)c1`, the half-maximal effective concentration (EC50) in test [1] is 1200 nM. Moreover, the Efficacy in test [2] amounted to 52%. Also, the inhibition in test [4] turned out to be 48%.
